{"source": "ChEMBL document CHEMBL4014308", "about": "“Amphiphilic Tobramycin-Lysine Conjugates Sensitize Multidrug Resistant Gram-Negative Bacteria to Rifampicin and Minocycline” (J Med Chem, 2017)", "key": {"Pseudomonas aeruginosa [1]": {"system": "Pseudomonas aeruginosa", "experiment": "Potentiation of minocycline-induced antibacterial activity against multidrug/extremely drug-resistant/colistin-susceptible Pseudomonas aeruginosa isolate P262-101856 at 4 ug/ml after 18 hrs by checkerboard assay", "format": "functional", "how_it_was_run": "(§1)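 Checkerboard in Mueller-Hinton broth: antibiotic serially diluted along one axis and adjuvant along the other (10 × 7 matrix). Inoculum from a 0.5 McFarland saline suspension diluted 1:50 in MHB; 18 h at 37 °C, then plate read. MIC is the lowest concentration with no growth. FIC of each agent is its concentration in a no-growth well divided by its MIC alone; FIC index is the sum of both. FIC index ≤0.5 counts as synergy.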"}, "Pseudomonas aeruginosa [2]": {"system": "Pseudomonas aeruginosa", "experiment": "Potentiation of minocycline-induced antibacterial activity against multidrug/extremely drug-resistant/colistin-susceptible Pseudomonas aeruginosa isolate P259-96918 assessed as fold reduction in minocycline MIC at 4 ug/ml after 18 hrs by checkerboard assay relative to control", "format": "functional", "how_it_was_run": "(§2)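 Checkerboard in Mueller-Hinton broth, 10 × 7 matrix, with the adjuvant held at 4 µg/mL. Inoculum from a 0.5 McFarland suspension diluted 1:50; 18 h at 37 °C. Antibiotic MIC (lowest concentration with no growth) with adjuvant is compared with the antibiotic MIC alone, giving a fold reduction.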"}, "Pseudomonas aeruginosa [3]": {"system": "Pseudomonas aeruginosa", "experiment": "Synergistic antibacterial activity against Pseudomonas aeruginosa PAO1 after 18 hrs in presence of novobiocin by checkerboard assay", "format": "functional", "conditions": "PAO1, 18 h", "how_it_was_run": "(§3)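 Checkerboard in MHB: antibiotic diluted along one axis and adjuvant along the other (10 × 7 matrix). Inoculum was a 1:50 dilution in MHB of a 0.5 McFarland saline suspension; incubated 18 h at 37 °C. Each FIC = concentration in the no-growth well divided by the MIC alone; FIC index = sum of both FICs. ≤0.5 synergy, 0.5–4 no interaction, ≥4 antagonism.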"}, "Pseudomonas aeruginosa [4]": {"system": "Pseudomonas aeruginosa", "experiment": "Potentiation of minocycline-induced bactericidal activity against Pseudomonas aeruginosa PAO1 at 0.125 times antibacterial MIC after 90 mins", "format": "functional", "how_it_was_run": "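Combination time-kill in PAO1 (LB, 37 °C). Aliquots taken at 0–360 min, serially diluted in PBS, plated on LB agar, and CFU counted after 20 h at 37 °C.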"}, "Pseudomonas aeruginosa [5]": {"system": "Pseudomonas aeruginosa", "experiment": "Potentiation of rifampicin-induced antibacterial activity against multidrug/extremely drug-resistant/colistin-susceptible Pseudomonas aeruginosa isolate P264-104354 assessed as fold reduction in rifampicin MIC at 4 ug/ml after 18 hrs by checkerboard assay relative to control", "format": "functional", "how_it_was_run": "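Checkerboard broth microdilution in MHB: antibiotic serially diluted along one axis, adjuvant along the other (10 × 7 matrix). Inoculum from 0.5 McFarland saline suspension diluted 1:50 in MHB; 18 h at 37 °C. MIC taken as lowest concentration with no growth. FIC per agent = combination MIC/MIC alone; FIC index = sum (≤0.5 synergy).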"}, "Pseudomonas aeruginosa [6]": {"system": "Pseudomonas aeruginosa", "experiment": "Bactericidal activity against Pseudomonas aeruginosa PAO1 at 2 times antibacterial MIC after 30 mins", "format": "functional", "how_it_was_run": "(§4)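 Time-kill with P. aeruginosa PAO1. A 0.5 McFarland suspension was diluted 1:50 in LB broth and exposed to agent in PBS (pH 7.2) at 1/2×, 1×, 2× or 4× MIC at 37 °C for 6 h. Samples at 0, 10, 30, 60, 90, 120, 240 and 360 min were serially diluted in PBS, plated on LB agar, and colonies counted after 20 h at 37 °C.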"}, "Pseudomonas aeruginosa [7]": {"system": "Pseudomonas aeruginosa", "experiment": "Synergistic antibacterial activity against Pseudomonas aeruginosa PAO1 after 18 hrs in presence of chloramphen by checkerboard assay", "format": "functional", "conditions": "PAO1, 18 h", "how_it_was_run": "as §3"}, "Escherichia coli": {"system": "Escherichia coli", "experiment": "Antibacterial activity against Escherichia coli ATCC 25922 after 18 hrs by microtiter dilution assay", "format": "functional", "conditions": "ATCC 25922, 18 h", "how_it_was_run": "(§5)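 Broth microdilution following CLSI guidelines. An overnight culture was adjusted to 0.5 McFarland in saline, then diluted 1:50 in Mueller-Hinton broth. This inoculum was added in equal volume to 2-fold serial dilutions of agent in MHB and incubated 18 h at 37 °C. MIC was the lowest concentration with no visible growth.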"}, "Streptococcus pneumoniae": {"system": "Streptococcus pneumoniae", "experiment": "Antibacterial activity against Streptococcus pneumoniae ATCC 49619 after 18 hrs by microtiter dilution assay", "format": "functional", "conditions": "ATCC 49619, 18 h", "how_it_was_run": "(§6)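 Broth microdilution per CLSI. Overnight culture adjusted to 0.5 McFarland in saline, diluted 1:50 in Mueller-Hinton broth, and added to an equal volume of 2-fold serial compound dilutions in MHB. Incubated 18 h at 37 °C. MIC taken as the lowest concentration with no visible growth.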"}, "[8]": {"system": "Staphylococcus epidermidis", "experiment": "Antibacterial activity against methicillin-susceptible Staphylococcus epidermidis isolate CANWARD-2008 81388 after 18 hrs by microtiter dilution assay", "format": "functional", "conditions": "isolate CANWARD-2008 81388, 18 h", "how_it_was_run": "as §5"}, "Pseudomonas aeruginosa [9]": {"system": "Pseudomonas aeruginosa", "experiment": "Potentiation of gentamicin-induced antibacterial activity against Pseudomonas aeruginosa PAO1 at 4 ug/ml after 18 hrs by checkerboard assay", "format": "functional", "how_it_was_run": "as §1"}, "[10]": {"experiment": "Ratio of cytotoxic concentration against human JIMT1 cells to synergistic concentration for Pseudomonas aeruginosa PAO1 in presence of minocycline"}, "[11]": {"experiment": "Toxicity in Galleria mellonella assessed as survival rate at 200 mg/kg for 4 days relative to control", "format": "organism-based", "conditions": "in vivo", "how_it_was_run": "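Galleria mellonella larvae, about 250 mg each, were used within 7 days of delivery. Compound alone was injected at 100 and 200 mg/kg with no bacterial challenge, ten larvae per group. Larvae were kept at 37 °C and survival was scored over 96 h.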"}, "Pseudomonas aeruginosa [12]": {"system": "Pseudomonas aeruginosa", "experiment": "Antibacterial activity against multidrug/extremely drug-resistant/colistin-susceptible Pseudomonas aeruginosa isolate P264-104354 after 18 hrs by microtiter dilution assay", "format": "functional", "conditions": "isolate P264-104354, 18 h", "how_it_was_run": "as §5"}, "Pseudomonas aeruginosa [13]": {"system": "Pseudomonas aeruginosa", "experiment": "Potentiation of rifampicin-induced antibacterial activity against multidrug/extremely drug-resistant/colistin-susceptible Pseudomonas aeruginosa isolate P259-96918 assessed as fold reduction in rifampicin MIC at 4 ug/ml after 18 hrs by checkerboard assay relative to control", "format": "functional", "how_it_was_run": "as §2"}, "Pseudomonas aeruginosa [14]": {"system": "Pseudomonas aeruginosa", "experiment": "Potentiation of minocycline-induced antibacterial activity against multidrug/extremely drug-resistant/colistin-susceptible Pseudomonas aeruginosa isolate P264-104354 assessed as fold reduction in minocycline MIC at 4 ug/ml after 18 hrs by checkerboard assay relative to control", "format": "functional", "how_it_was_run": "as §2"}, "Pseudomonas aeruginosa [15]": {"system": "Pseudomonas aeruginosa", "experiment": "Potentiation of rifampicin-induced antibacterial activity against multidrug/extremely drug-resistant/colistin-susceptible Pseudomonas aeruginosa isolate P262-101856 infected in Galleria mellonella assessed as mortality at 12.5 to 37.5 mg/kg after 24 hrs relative to control", "format": "functional", "how_it_was_run": "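Galleria mellonella larvae (~250 mg, used within 7 days), 15 per group, injected with 10 µL XDR P262 at 1.0×10^3 CFU/mL in PBS. PBS vehicle control. Survival scored over 24 h at 37 °C.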"}, "[16]": {"experiment": "Ratio of cytotoxic concentration against human DU145 cells to synergistic concentration for Pseudomonas aeruginosa PAO1 in presence of minocycline"}, "Pseudomonas aeruginosa [17]": {"system": "Pseudomonas aeruginosa", "experiment": "Bactericidal activity against Pseudomonas aeruginosa PAO1 at antibacterial MIC after 2 hrs", "format": "functional", "how_it_was_run": "as §4"}, "Pseudomonas aeruginosa [18]": {"system": "Pseudomonas aeruginosa", "experiment": "Synergistic antibacterial activity against Pseudomonas aeruginosa PAO1 after 18 hrs in presence of erythromycin by checkerboard assay", "format": "functional", "conditions": "PAO1, 18 h", "how_it_was_run": "as §3"}, "Klebsiella pneumoniae": {"system": "Klebsiella pneumoniae", "experiment": "Antibacterial activity against Klebsiella pneumoniae ATCC 13883 after 18 hrs by microtiter dilution assay", "format": "functional", "conditions": "ATCC 13883, 18 h", "how_it_was_run": "as §6"}, "Pseudomonas aeruginosa [19]": {"system": "Pseudomonas aeruginosa", "experiment": "Potentiation of rifampicin-induced antibacterial activity against multidrug/extremely drug-resistant/colistin-susceptible Pseudomonas aeruginosa isolate 100036 at 4 ug/ml after 18 hrs by checkerboard assay", "format": "functional", "how_it_was_run": "as §1"}}, "note": "Active and inactive are the calls of the source. The rule behind the calls is not given here.", "data": [{"smiles": "Cl.Cl.Cl.Cl.Cl.Cl.Cl.NCCCC[C@H](N)C(=O)N(CCCCCCCCCCCCO[C@@H]1[C@@H](O[C@H]2O[C@H](CO)[C@@H](O)[C@H](N)[C@H]2O)[C@H](N)C[C@H](N)[C@H]1O[C@H]1O[C@H](CN)[C@@H](O)C[C@H]1N)Cc1c2ccccc2c(Cl)c2ccccc12", "values": [{"measurement": "fractional inhibitory concentration index (FICI)", "setting": "Pseudomonas aeruginosa [1]", "value": 0.133}, {"measurement": "fold change (FC)", "setting": "Pseudomonas aeruginosa [2]", "value": 64}, {"measurement": "MIC", "setting": "Pseudomonas aeruginosa [3]", "value": 2, "unit": "µg/mL"}, {"measurement": "Activity", "setting": "Pseudomonas aeruginosa [4]", "value": "Active"}, {"measurement": "fold change (FC)", "setting": "Pseudomonas aeruginosa [5]", "value": 64}, {"measurement": "Activity", "setting": "Pseudomonas aeruginosa [6]", "value": "Active"}, {"measurement": "MIC", "setting": "Pseudomonas aeruginosa [7]", "value": 4, "unit": "µg/mL"}, {"measurement": "MIC", "setting": "Escherichia coli", "value": 32, "unit": "µg/mL"}, {"measurement": "MIC", "setting": "Streptococcus pneumoniae", "value": 32, "unit": "µg/mL"}, {"measurement": "MIC", "setting": "[8]", "value": 2, "unit": "µg/mL"}, {"measurement": "fractional inhibitory concentration index (FICI)", "setting": "Pseudomonas aeruginosa [9]", "value": 1.125}, {"measurement": "Ratio", "setting": "[10]", "value": 6}, {"measurement": "survival at 96 h", "setting": "[11]", "value": 100, "unit": "%"}, {"measurement": "MIC", "setting": "Pseudomonas aeruginosa [12]", "value": 32, "unit": "µg/mL"}, {"measurement": "fold change (FC)", "setting": "Pseudomonas aeruginosa [13]", "value": 256}, {"measurement": "fold change (FC)", "setting": "Pseudomonas aeruginosa [14]", "value": 128}, {"measurement": "mortality", "setting": "Pseudomonas aeruginosa [15]", "value": 100, "unit": "%"}, {"measurement": "Ratio", "setting": "[16]", "value": 6}, {"measurement": "Activity", "setting": "Pseudomonas aeruginosa [17]", "value": "Active"}, {"measurement": "MIC", "setting": "Pseudomonas aeruginosa [18]", "value": 4, "unit": "µg/mL"}, {"measurement": "MIC", "setting": "Klebsiella pneumoniae", "value": 128, "unit": "µg/mL"}, {"measurement": "fractional inhibitory concentration index (FICI)", "setting": "Pseudomonas aeruginosa [19]", "value": 0.079}]}]}
